Experimental data: ChEMBL document CHEMBL4033799, “Stable and Long-Lasting, Novel Bicyclic Peptide Plasma Kallikrein Inhibitors for the Treatment of Diabetic Macular Edema” (J Med Chem, 2018)
*1 amine or outer side, *2 acyl side, *3 side chain or, on linkers, in order; H or OH if unused. Where a SMILES comes first, the peptide text is derived from it. Bridges are numbered along the chain shown (N, C = ends). Roman numbers before positions name the chains, in order. [ ]: non-standard residue; d: D form. ξ: configuration not given here. X1 = CC(=O)N[C@@H](CSCc1cc(C[*:1])cc(C[*:2])c1)C(=O)O; TBMB = c1c(C[*:1])cc(C[*:3])cc1C[*:2]; hArg = N=C(N)NCCCC[C@H](N)C(=O)O; ξAze = O=C(O)C1CCN1

Experiments:
Plasma kallikrein [1] = target: Plasma kallikrein (Homo sapiens, UniProt P03952); assay: Inhibition of human plasma kallikrein using fluorogenic H-Pro-Phe-Arg-AMC peptide as substrate preincubated for 15 mins followed by substrate addition measured by fluorescence-based assay; conditions: read-out: Ki(app)
Plasma kallikrein [2] = target: Plasma kallikrein (Rattus norvegicus, UniProt P14272); assay: Inhibition of recombinant Sprague-Dawley rat plasma kallikrein using fluorogenic H-Pro-Phe-Arg-AMC peptide as substrate preincubated for 15 mins followed by substrate addition measured by fluorescence-based assay; conditions: read-out: Ki(app)
Plasma [3] = assay: (§1) Drug level in human plasma treated with (3S,6S,9R,12S,15S,18S,21S,24S,27R)-15-((1H-imidazol-5-yl)methyl)-1-((S)-1-((S)-2-((S)-2-((R)-2-acetamido-3-mercaptopropanamido)-3-hydroxypropanamido)-3-(1H-indol-3-yl)propanoyl)pyrrolidin-2-yl)-18-(3-amino-3-oxopropyl)-21-(carboxymethyl)-6-(3-guanidinopropyl)-12,24-diisobutyl-9,27-bis(mercaptomethyl)-3-methyl-1,4,7,10,13,16,19,22,25-nonaoxo-2,5,8,11,14,17,20,23,26-nonaazaoctacosan-28-oic acid at 50 uM after 18 hrs by MALDI-TOF analysis; format: ADME, cell-free
How it was run: (§2)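 Peptide from a 1 mM DMSO stock was diluted to 50 μM in citrated mouse, rat or human plasma and incubated at 37 °C for up to 2 days. Samples taken at time points were quenched in 1:1 acetonitrile/methanol and centrifuged. The supernatant was mixed with ammonium bicarbonate in acetonitrile/water, and parent peptide and metabolites were detected by MALDI-TOF.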

[4] = Aqueous solubility of the compound in buffer; format: physicochemical
Plasma [5] = assay: as §1, with “rat” for “human”; format: ADME, cell-free; how it was run: as §2
(UniProt A0A8D1M4K5) = assay: Inhibition of pig plasma kallikrein using fluorogenic H-Pro-Phe-Arg-AMC peptide as substrate preincubated for 15 mins followed by substrate addition measured by fluorescence-based assay; parameters: species or system Sus scrofa; conditions: read-out: Ki(app)
[6] = Inhibition of rabbit plasma kallikrein using fluorogenic H-Pro-Phe-Arg-AMC peptide as substrate preincubated for 15 mins followed by substrate addition measured by fluorescence-based assay; parameters: species or system Oryctolagus cuniculus; conditions: read-out: Ki(app)
How it was run: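 Assays ran at 25 °C in 50 mM Tris-HCl, 250 mM NaCl, 1.5 μM BSA, pH 7.5. PKal (nominal 1–2 nM) was preincubated 15 min with serially diluted peptide. […] Human PKal was purified from plasma; rat PKal was made in-house or bought; other species were purified in-house from kaolin-activated plasma.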

Chain of Plasma kallikrein (Homo sapiens, UniProt P03952) (P03952 20-390 limits assumed): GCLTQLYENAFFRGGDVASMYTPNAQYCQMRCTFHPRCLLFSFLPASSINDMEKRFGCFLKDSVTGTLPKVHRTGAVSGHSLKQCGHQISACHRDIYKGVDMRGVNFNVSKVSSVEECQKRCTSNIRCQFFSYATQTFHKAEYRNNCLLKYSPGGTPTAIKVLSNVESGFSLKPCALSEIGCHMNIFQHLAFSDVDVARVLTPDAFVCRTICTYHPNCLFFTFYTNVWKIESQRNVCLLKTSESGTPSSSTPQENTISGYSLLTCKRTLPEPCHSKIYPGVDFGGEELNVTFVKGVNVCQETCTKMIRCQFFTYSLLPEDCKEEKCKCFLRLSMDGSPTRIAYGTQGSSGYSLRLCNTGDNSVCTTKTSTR
Chain of Plasma kallikrein (Homo sapiens, UniProt P03952) (P03952 391-638 limits assumed): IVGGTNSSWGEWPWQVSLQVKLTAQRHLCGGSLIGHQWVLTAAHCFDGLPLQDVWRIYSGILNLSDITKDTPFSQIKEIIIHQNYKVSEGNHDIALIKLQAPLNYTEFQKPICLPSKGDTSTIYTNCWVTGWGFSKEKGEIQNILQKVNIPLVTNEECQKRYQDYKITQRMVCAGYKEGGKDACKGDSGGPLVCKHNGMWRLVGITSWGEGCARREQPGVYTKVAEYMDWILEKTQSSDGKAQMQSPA
Chain of Plasma kallikrein (Rattus norvegicus, UniProt P14272) (P14272 20-390 limits assumed): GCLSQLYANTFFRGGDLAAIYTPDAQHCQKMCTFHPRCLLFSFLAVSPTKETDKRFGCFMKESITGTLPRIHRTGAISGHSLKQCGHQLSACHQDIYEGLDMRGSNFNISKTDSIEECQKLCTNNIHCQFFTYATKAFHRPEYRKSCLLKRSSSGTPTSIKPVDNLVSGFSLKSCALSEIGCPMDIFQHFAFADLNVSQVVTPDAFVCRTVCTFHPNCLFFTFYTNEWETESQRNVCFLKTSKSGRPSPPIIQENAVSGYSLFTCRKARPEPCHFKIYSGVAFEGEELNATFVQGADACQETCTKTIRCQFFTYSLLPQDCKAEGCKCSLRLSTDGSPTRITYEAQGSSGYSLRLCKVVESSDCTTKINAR
Chain of Plasma kallikrein (Rattus norvegicus, UniProt P14272) (P14272 391-638 limits assumed): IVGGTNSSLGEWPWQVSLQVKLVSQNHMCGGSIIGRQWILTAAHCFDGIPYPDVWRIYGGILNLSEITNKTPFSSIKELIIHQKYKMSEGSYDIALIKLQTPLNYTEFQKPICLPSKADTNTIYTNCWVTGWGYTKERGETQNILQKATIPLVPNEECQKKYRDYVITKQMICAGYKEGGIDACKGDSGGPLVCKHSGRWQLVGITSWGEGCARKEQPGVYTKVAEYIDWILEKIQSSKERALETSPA

Molecule CC(=O)N[C@H]1CSCc2cc3cc(c2)CSC[C@H](NC(=O)[C@H](CCCCNC(=N)N)NC(=O)[C@H](C)NC(=O)C2CCN2C(=O)[C@H](Cc2c[nH]c4ccccc24)NC(=O)[C@H](CO)NC1=O)C(=O)N[C@@H](CC(C)C)C(=O)N[C@@H](Cc1cnc[nH]1)C(=O)N[C@@H](CCC(N)=O)C(=O)N[C@@H](CC(=O)O)C(=O)N[C@@H](CC(C)C)C(=O)N[C@H](C(=O)O)CSC3 (stereo partly drawn) (Ac-CSW[ξAze]A[hArg]CLHQDLC-OH; linker 1-7-13 via TBMB) has a Ki (Plasma kallikrein [1]) of 0.14 nM.
CC(C)C[C@@H]1NC(=O)[C@H](CC(=O)O)NC(=O)[C@H](CCC(N)=O)NC(=O)[C@H](Cc2cnc[nH]2)NC(=O)[C@H](CC(C)C)NC(=O)[C@@H]2CSCc3cc(cc(c3)CSC[C@@H](C(=O)N[C@@H](C)C(=O)O)NC1=O)CSC[C@H](NC(=O)[C@H](C)N)C(=O)N[C@@H](CO)C(=O)N[C@@H](Cc1c[nH]c3ccccc13)C(=O)N1CCC[C@H]1C(=O)N[C@@H](C)C(=O)N[C@@H](CCCNC(=N)N)C(=O)N2 (H-ACSWPARCLHQDLCA-OH; linker 2-8-14 via TBMB) showed a Ki (Plasma kallikrein [2]) of 0.9 nM and a Ki (Plasma kallikrein [1]) of 0.07 nM.
For CC(=O)N[C@@H](CSCc1cc2cc(c1)CSC[C@H](N)C(=O)N[C@@H](CC(C)C)C(=O)N[C@@H](Cc1cnc[nH]1)C(=O)N[C@@H](CCC(N)=O)C(=O)N[C@@H](CC(=O)O)C(=O)N[C@@H](CC(C)C)C(=O)N[C@H](C(=O)O)CSC2)C(=O)N[C@@H](CO)C(=O)O, the Drug metabolism (Plasma [3]) was “Metabolite_Detected”.
For CC(=O)N[C@@H](CSCc1cc2cc(c1)CSC[C@H](N)C(=O)N[C@@H](CC(C)C)C(=O)N[C@@H](Cc1cnc[nH]1)C(=O)N[C@@H](CCC(N)=O)C(=O)N[C@@H](CC(=O)O)C(=O)N[C@@H](CC(C)C)C(=O)N[C@H](C(=O)O)CSC2)C(=O)O (H-CLHQDLC-OH; linker 1-7 via X1), the Drug metabolism (Plasma [3]) was “Metabolite_Detected”.
In the case of CC(=O)N[C@H]1CSCc2cc3cc(c2)CSC[C@H](NC(=O)[C@H](CCCCNC(=N)N)NC(=O)[C@H](Cc2ccc(O)cc2)NC(=O)C2CCN2C(=O)[C@H](Cc2ccccc2)NC(=O)[C@H](CO)NC1=O)C(=O)N[C@@H](CC(C)C)C(=O)N[C@@H](Cc1cnc[nH]1)C(=O)N[C@@H](CCC(N)=O)C(=O)N[C@@H](CC(=O)O)C(=O)N[C@@H](CC(C)C)C(=O)N[C@H](C(=O)O)CSC3 (stereo partly drawn) (Ac-CSF[ξAze]Y[hArg]CLHQDLC-OH; linker 1-7-13 via TBMB), the Ki (Plasma kallikrein [1]) is reported as 0.21 nM.
With CC[C@H](C)[C@@H]1NC(=O)[C@H](CC(=O)O)NC(=O)[C@@H]2CCCN2C(=O)[C@H](Cc2ccc(O)cc2)NC(=O)[C@H](Cc2ccc(O)cc2)NC(=O)[C@H](C(C)C)NC(=O)[C@@H]2CSCc3cc(cc(c3)CSC[C@@H](C(=O)N[C@@H](C)C(=O)O)NC1=O)CSC[C@H](NC(=O)[C@H](C)N)C(=O)N[C@@H](CO)C(=O)N[C@@H](Cc1ccccc1)C(=O)N1CCC[C@H]1C(=O)N[C@@H](Cc1ccc(O)cc1)C(=O)N[C@@H](CCCNC(=N)N)C(=O)N2 (H-ACSFPYRCVYYPDICA-OH; linker 2-8-15 via TBMB) the solubility [4] was “Insoluble”.
CC(=O)N[C@H]1CSCc2cc3cc(c2)CSC[C@H](NC(=O)[C@H](CCCNC(=N)N)NC(=O)[C@H](Cc2ccc(O)cc2)NC(=O)[C@@H]2CCCN2C(=O)[C@H](Cc2ccccc2)NC(=O)[C@H](CO)NC1=O)C(=O)N[C@@H](C)CN[C@@H](Cc1cnc[nH]1)C(=O)N[C@@H](CCC(N)=O)C(=O)N[C@@H](CC(=O)O)C(=O)N[C@@H](CC(C)C)C(=O)N[C@H](C(=O)O)CSC3 showed a Ki (Plasma kallikrein [1]) of 1.3 nM.
In the case of CC(=O)N[C@@H](CSCc1cc2cc(c1)CSC[C@H](N)C(=O)N[C@@H](CC(C)C)C(=O)N[C@@H](Cc1cnc[nH]1)C(=O)N[C@@H](CCC(N)=O)C(=O)N[C@@H](CC(=O)O)C(=O)N[C@@H](CC(C)C)C(=O)N[C@H](C(=O)O)CSC2)C(=O)N[C@@H](CO)C(=O)N[C@@H](Cc1c[nH]c2ccccc12)C(=O)N1CCC[C@H]1C(=O)N[C@@H](C)C(=O)O (I: H-CLHQDLC-OH / II: Ac-CSWPA-OH; linker I:1-I:7-II:1 via TBMB), the Drug metabolism (Plasma [3]) is reported as “Metabolite_Detected”.
For CC(=O)N[C@H]1CSCc2cc(cc(CSC[C@H](NC(=O)[C@H](CC(C)C)NC(=O)[C@H](CC(=O)O)NC(=O)[C@H](CCC(N)=O)NC(=O)[C@@H](N)Cc3cnc[nH]3)C(=O)O)c2)CSC[C@@H](C(=O)O)NC(=O)[C@H](CCCNC(=N)N)NC(=O)[C@H](C)NC(=O)[C@@H]2CCCN2C(=O)[C@H](Cc2c[nH]c3ccccc23)NC(=O)[C@H](CO)NC1=O (I: Ac-CSWPARC-OH / II: H-HQDLC-OH; linker I:1-I:7-II:5 via TBMB), the Drug metabolism (Plasma [5]) was “Metabolite_Detected”.
In the case of CC(=O)N[C@H]1CSCc2cc3cc(c2)CSC[C@H](NC(=O)[C@H](CCCNC(=N)N)NC(=O)[C@H](Cc2ccc(O)cc2)NC(=O)[C@@H]2CCCN2C(=O)[C@H](Cc2ccccc2)NC(=O)[C@H](CO)NC1=O)C(=O)N[C@@H](CC(C)C)C(=O)N[C@@H](Cc1cnc[nH]1)C(=O)N[C@@H](CCC(N)=O)C(=O)N[C@@H](CC(=O)O)C(=O)N[C@@H](CC(C)C)C(=O)N[C@H](C(=O)O)CSC3 (Ac-CSFPYRCLHQDLC-OH; linker 1-7-13 via TBMB), the Ki (Plasma kallikrein [2]) is reported as 11 nM, the Ki ((UniProt A0A8D1M4K5)) is reported as 22 nM and the Ki [6] is reported as 84 nM. The Ki (Plasma kallikrein [1]) was 0.39 nM.
For CC(=O)N[C@H]1CSCc2cc(cc(CSC[C@H](NC(=O)[C@H](CC(C)C)NC(=O)[C@@H](N)CC(=O)O)C(=O)O)c2)CSC[C@@H](C(=O)O)NC(=O)[C@H](CCCNC(=N)N)NC(=O)[C@H](C)NC(=O)[C@@H]2CCCN2C(=O)[C@H](Cc2c[nH]c3ccccc23)NC(=O)[C@H](CO)NC1=O, the Drug metabolism (Plasma [5]) was “Metabolite_Detected”.
Molecule CC[C@H](C)[C@@H]1NC(=O)[C@H](CC(=O)O)NC(=O)[C@@H]2CCCN2C(=O)[C@H](Cc2ccc(O)cc2)NC(=O)[C@H](Cc2ccc(O)cc2)NC(=O)[C@H](C(C)C)NC(=O)[C@@H]2CSCc3cc(cc(c3)CSC[C@@H](C(=O)N[C@@H](C)C(=O)O)NC1=O)CSC[C@H](NC(=O)[C@H](C)N)C(=O)N[C@@H](CC(N)=O)C(=O)N[C@@H](CC(N)=O)C(=O)N[C@@H](Cc1ccccc1)C(=O)N1CCC[C@H]1C(=O)N[C@@H](Cc1ccccc1)C(=O)N[C@@H](CCCNC(=N)N)C(=O)N2 (H-ACNNFPFRCVYYPDICA-OH; linker 2-9-16 via TBMB) has a Ki (Plasma kallikrein [1]) of 0.44 nM.
Work on CC(=O)N[C@H]1CSCc2cc3cc(c2)CSC[C@H](NC(=O)[C@H](CCCNC(=N)N)NC(=O)[C@H](C)NC(=O)C2CCN2C(=O)[C@H](Cc2c[nH]c4ccccc24)NC(=O)[C@H](CO)NC1=O)C(=O)N[C@@H](CC(C)C)C(=O)N[C@@H](Cc1cnc[nH]1)C(=O)N[C@@H](CCC(N)=O)C(=O)N[C@@H](CC(=O)O)C(=O)N[C@@H](CC(C)C)C(=O)N[C@H](C(=O)O)CSC3 (stereo partly drawn) (Ac-CSW[ξAze]ARCLHQDLC-OH; linker 1-7-13 via TBMB) yielded a Ki (Plasma kallikrein [1]) of 0.06 nM.
With CC(=O)N[C@H]1CSCc2cc(CSC[C@H](NC(=O)[C@H](CC(C)C)NC(=O)[C@@H](N)CC(=O)O)C(=O)O)cc(c2)CSC[C@@H](C(=O)N[C@@H](CC(C)C)C(=O)O)NC(=O)[C@H](CCCNC(=N)N)NC(=O)[C@H](C)NC(=O)[C@@H]2CCCN2C(=O)[C@H](Cc2c[nH]c3ccccc23)NC(=O)[C@H](CO)NC1=O the Drug metabolism (Plasma [5]) was “Metabolite_Detected”.
